This passage reports nonsense suppression results from the RNAGym collection of RNA variant scans (doi:10.1101/gad.245936.114).

B1: tRNA (parent)
chain: CUCUCGGUAGCCAAGUUGGUUUAAGGCGCAAGACUUUAAUUUAUCACUACGAAAUCUUGAGAUCGGGCGUUCGACUCGCCCCCGGGAGAUUUUUUCCUCGAGCAA

Variants at the floor of the assay were thinned out.

The variants in the data set derive from B1. The data set is described as follows: nonsense suppression (GFP-seq) (ratio to wild type); higher = more function; SUP4oc tRNA, yeast GFP reporter sort-seq. The essentials: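 Sorted GFP/RFP bins of yeast were each Illumina-sequenced with a phred ≥30 cutoff; the cells held a genome-integrated ochre-suppressor tRNA variant from a library with ~3% random mutations, a galactose-driven GFP ochre reporter, and RFP. Culture was in raffinose/galactose medium containing 80 mg/L adenine. Nonsense suppression, termed GFPSEQ, is the median GFP/RFP of the bins weighted by each variant's estimated cell share per bin, relative to the unmutated parent tRNA, for variants reaching ≥100 reads and ≥30 cells.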
Turning to CUCUCGGUAGCCAAGUUGGUUUAAGGCGCAACAGCUUAAUUUAUCACUACGAAAUCUUGAGAUCGGGCGUUCGACUCGCCCCCGGGAGAUUUUUUCCUCGAGCAA [G32C C34G U35C], the nonsense suppression was not above 0.026.

Turning to CUCUCGGUAGCCAAGUUGGUUUAAGGCGCAAGCCUUUAAUUUAUCACUACGAAAUCUUGAAGUCGGGCGUUCCACUCGCCCCCGGGAGAUUUUUUCCUCGAGCAA [A33C G61A A62G G73C], the nonsense suppression is not above 0.026.

Turning to CUCUCGGUAGCCAAGUUGGUUUAAGGCGCAAUACUUUAAUUUAUCACUACGAAAUCUUGAGAUCGAGCGUUCGACUCGCCCCCGGGAGAUUUUUUCCUCGAGCAA [G32U G66A], the nonsense suppression was not above 0.026.

On to CUCUCGGUAGCCAAGUUGGUUUAAGGCGCAAUACUUUAAUUUAUCACUACGAAAUCUUGAGAUCGGGCGUUCGACCCGCCCCCGGGAGAUUUUUUCCUCGAGCAA [G32U U76C], for which the nonsense suppression is not above 0.026.

For CUCUCGGUAGCCAAGUUGGUUUAAGGCGCAACACUUUAAUUUAUCACUACGAAAUCUUGAGAUCGGGCGUUCGACUCGCCGCCGGGAGAUUUUUUCCUCGAGCAA [G32C C81G], the nonsense suppression was not above 0.026.

For the variant CUCUCGGUAGCCAAGUUGGUUUAAGGCGCAAGGCUUUAAUUUAUCACUACGAAAUCUUGAGAUCGGGCGUUCGACUCGCCCCCGGGAGAUUUUUUCCUCGAGCAA [A33G], the nonsense suppression amounted to 0.346.

Take CUCUCGGUAGCCAAGUUGGUUUAAGGCGCAAGGCUUUAAUUUAUCACUACGAAAUCUUGAGAUCGGGCGUUCGAGUCGCCCCCGGGAGAUUUUUUCCUCGAGCAA [A33G C75G]: the nonsense suppression was 0.216.

Turning to CUCUCGGUAGCCAAGUUGGUUUAAGGCGCAAGGCUUUAAUUUAUCACUACGAAAUCUUGAGAUCGGGCGUUCGAUUCGCCCCCGGGAGAUUUUUUCCUCGAGCAA [A33G C75U], the nonsense suppression came out at 0.275.

Take CUCUCGGUAGCCAAGUUGGUUUAAGGCGCAAGGCUUUAAUUUAUCACUACGAAAUCUUGAGAUCGGGCGUUCGAAUCGCCCCCGGGAGAUUUUUUCCUCGAGCAA [A33G C75A]: the nonsense suppression worked out at 0.235.

Consider CUCUCGGUAGCCAAGUUGGUUUAAGGCGCAACACUUUAAUUUAUCACUACGAAAUCUUGAGGUCGGGCGUUCGACUCGCUCCCGGGAGAUUUUUUCCUCGAGCAA [G32C A62G C80U], for which the nonsense suppression was not above 0.026.

Regarding CUCUCGGUAGCCAAGUUGGUUUAAGGCGCAAUACUUUAAUUUAUCACUACGAAAUCUUGAGAACGGGCGUUCGACUCGCCCUCGGGAGAUUUUUUCCUCGAGCAA [G32U U63A C82U], the nonsense suppression is 0.0283.

As to CUCUCGGUAGCCAAGUUGGUUUAAGGCGCAAGCCUUUAAUUUAUCACUACGAAAUAUGGAGAUCGGGCGUUCGACUCGCCCCCGUGAGAUUUUUUCCUCGAGCAA [A33C C56A U58G G85U], the nonsense suppression was not above 0.026.

Turning to CUCUCGGUAGCCAAGUUGGUUUAAGGCGCAAGCCUUUAAUUUAUCACUACGAAAUCGUGAGAUGGGGCGUUCGACUCGCCCCCGGGAGAUUUUUUCCUCGAGCAA [A33C U57G C64G], the nonsense suppression was not above 0.026.

Take CUCUCGGUAGCCAAGUUGGUUUAAGGCGCAACACUUUAAUUUAUCACUACGAAAUCUUGAGUUCCGGCGUUCGACUCGCACCCGGGAAAUUUUUUCCUCGAGCAA [G32C A62U G65C C80A G88A]: the nonsense suppression is not above 0.026.

As for CUCUCGGUAGCCAAGUUGGUUUAAGGCGCAUGACUUUAAUUUAUCACUACGAAAUCUUGAGAUCGGGCGUUCGACACGCCCCCGGGAGAUUUUUUCCUCGAGCAA [A31U U76A], the nonsense suppression turned out to be 0.0413.

In the case of CUCUCGGUAGCCAAGUUGGUUUAAGGCGCAAGGCUUUAAUUUAUCACUACGAAAUCUUGAGAUCGGGCGUUCGACUCGCCCCCGGGGGAUUUUUUCCUCGAGCAA [A33G A87G], the nonsense suppression was 0.0348.

Take CUCUCGGUAGCCAAGUUGGUUUAAGGCGCAAGGCUUUAAUUUAUCACUACGAAAUCUUGAGAUCGGGCGUUCGACUCGCCCCCGGGUUAUUUUUUCCUCGAGCAA [A33G A87U G88U]: the nonsense suppression was not above 0.026.

Take CUCUCGGUAGCCAAGUUGGUUUAAGGCGCAAGCCCUUAAUUUAUCACUACGAAAUCUUGAGAUCGGGCGUUCGACUCGCCCCAGGGAGAUUUUUUCCUCGAGCAA [A33C U35C C83A]: the nonsense suppression was not above 0.026.

On to CUCUCGGUAGCCAAGUUGGUUUAAGGCGCAUGACUUUAAUUUAUCACUACGAAAUCUUGAGAUCGGGCGAUCGACUCGCCCCCGGGAGAUUUUUUCCUCGAGCAA [A31U U70A], for which the nonsense suppression is not above 0.026.

With CUCUCGGUAGCCAAGUUGGUUUAAGGCGCAUGACUUUAAUUUAUCACUACGAAAUCUUGAGAUCGGGCGCUCGACUCGCCCCCGGGAGAUUUUUUCCUCGAGCAA [A31U U70C], the nonsense suppression is not above 0.026.

For the variant CUCUCGGUAGCCAAGUUGGUUUAAGGCGCAAGGCUUUAAUUUAUCACUACGAAUUCUUGAGAUCGGGCGUUCGACUCGCCCCCGGGAGAUUUUUUCCUCGAGCAA [A33G A54U], the nonsense suppression stood at 0.0526.

For the variant CUCUCGGUAGCCAAGUUGGUUUAAGGCGCAAUACUUUAAUUUAUCACUACGAACUCUUGAGAUCGGGCGUUCGACUCGCCGCCGGGAGAUUUUUUCCUCGAGCAA [G32U A54C C81G], the nonsense suppression was not above 0.026.

Turning to CUCUCGGUAGCCAAGUUGGUUUAAGGCGCAAGCCUUUAAUUUAUCACUACGAAAUCUUGAGAACGGGCGUUCGACUCGCCCCCGGGAGAUUUUUUCCUCGAGCAA [A33C U63A], the nonsense suppression was not above 0.026.

With CUCUCGGUAGCCAAGUUGGUUUAAGGCGCAAGCCUUUAAUUUAUCACUACGAAACCUUGAGAUGGGGCGUUCGACCCGCCCCCGGGAGAUUUUUUCCUCGAGCAA [A33C U55C C64G U76C], the nonsense suppression was not above 0.026.

With CUCUCGGUAGCCAAGUUGGUUUAAGGCGCAACACUUUAAUUUAUCACUACGAAAUCUUGAGACCGGGCGUUCGACUCGCCCCCGGGAGAUUUUUUCCUCGAGCAA [G32C U63C], the nonsense suppression was not above 0.026.

Consider CUCUCGGUAGCCAAGUUGGUUUAAGGCGCAAGGCUUUAAUUUAUCACUACGAAAUCUUGAGAUCGCGCGUUCGACUCGCCCCCGGGAGAUUUUUUCCUCGAGCAA [A33G G66C], for which the nonsense suppression was found to be 0.0263.

With CUCUCGGUAGCCAAGUUGGUUUAAGGCGCAAGGCUUUAAUUUAUCACUACGAAAUCUUGAGAUCGGGCGUUCGCCUCGCACCCGGGAGAUUUUUUCCUCGAGCAA [A33G A74C C80A], the nonsense suppression is not above 0.026.
